Experimental data from publication PMC6219460 (SLAS discovery : advancing life sciences R & D, 2017).
Where two headings read alike, the source gives them in different places.

Tests used:
human CB2 receptor [1] = target: T1, human CB2 receptor (Homo sapiens, UniProt P34972); format: binding; conditions: for selectivity for CB2 versus CB1 (in words): from radioligand binding at CB2 and CB1
human CB2 receptor [2] = target: T1, human CB2 receptor; assay: [35S]GTPγS binding assay, HEK293 membranes expressing CB2; format: biochemical; conditions: 10 μM GDP
Method in brief: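 HEK293 membranes expressing recombinant human CB2 (8 µg/well) were incubated with 0.1 nM [35S]GTPγS, 10 µM GDP, 0.1% (w/v) BSA and test compound (typically 1 nM–10 µM) in 50 mM Tris-HCl pH 7.4, 3 mM MgCl2, 0.2 mM EGTA, 100 mM NaCl. Nonspecific binding was set with 10 µM unlabeled GTPγS. Reactions were stopped by filtration. Duplicates, three experiments.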

human CB1 receptor = human CB1 receptor (Homo sapiens, UniProt P21554); format: binding; conditions: for inhibition of [3H]CP 55,940 binding to CB1 receptors (in words): concentrations up to 10 μM
Sequence of human CB1 receptor (P21554 whole entry): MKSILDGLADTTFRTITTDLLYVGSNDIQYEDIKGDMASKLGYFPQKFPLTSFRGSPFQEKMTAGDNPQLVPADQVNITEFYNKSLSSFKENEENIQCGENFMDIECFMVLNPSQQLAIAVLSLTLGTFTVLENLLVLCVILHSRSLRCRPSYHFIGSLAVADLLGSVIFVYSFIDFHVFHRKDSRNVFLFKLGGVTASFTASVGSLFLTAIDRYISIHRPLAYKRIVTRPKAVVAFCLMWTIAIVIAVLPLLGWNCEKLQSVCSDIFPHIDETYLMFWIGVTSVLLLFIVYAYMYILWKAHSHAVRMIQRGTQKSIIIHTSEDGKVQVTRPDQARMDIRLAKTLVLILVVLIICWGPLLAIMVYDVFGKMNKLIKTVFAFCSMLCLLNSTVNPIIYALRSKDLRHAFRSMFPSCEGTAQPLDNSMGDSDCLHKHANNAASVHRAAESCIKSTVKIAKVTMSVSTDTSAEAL

[3] = Ki (μM) CB2, [3H]CP 55,940 tracer at 1.5 nM
[4] = log (EC50, Molar) GTPγS binding CB2, 0.1 nM [35S]GTPγS
[5] = EC50 GTPγS binding, 0.1 nM [35S]GTPγS
[6] = read-out: log (Ki, Molar) CB1 (converted), [3H]CP 55,940 tracer at 1.5 nM

T1 sequence (P34972 whole entry): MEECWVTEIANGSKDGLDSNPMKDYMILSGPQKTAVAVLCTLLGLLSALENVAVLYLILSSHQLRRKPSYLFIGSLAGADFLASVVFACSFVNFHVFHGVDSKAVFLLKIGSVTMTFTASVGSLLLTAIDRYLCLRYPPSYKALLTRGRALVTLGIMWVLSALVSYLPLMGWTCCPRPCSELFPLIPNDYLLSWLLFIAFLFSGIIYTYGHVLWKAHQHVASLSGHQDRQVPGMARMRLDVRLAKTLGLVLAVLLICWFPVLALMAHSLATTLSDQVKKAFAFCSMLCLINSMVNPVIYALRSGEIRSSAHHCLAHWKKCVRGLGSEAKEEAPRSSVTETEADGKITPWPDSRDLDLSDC

c1ccc(Nc2nc3ccccc3nc2Nc2ccccc2)cc1 [Compound 2, N2,N3-diphenylquinoxaline-2,3-diamine]
Ki (human CB2 receptor [1]; [3]): 1.1 µM
selectivity for CB2 versus CB1 (in words) (human CB2 receptor [1]): only weakly selective
EC50 (human CB2 receptor [2]; [4]): 501 nM
Ki (human CB1 receptor): 1.8 µM

CC1CCN(C(NC(=O)c2ccc(C(C)(C)C)cc2)C(Cl)(Cl)Cl)CC1 (stereo not drawn) [Compound 4, 4-(tert-butyl)-N-(2,2,2-trichloro-1-(4-methylpiperidin-1 yl)ethyl)benzamide]
Ki (human CB2 receptor [1]; [3]): 0.2 µM
selectivity for CB2 versus CB1 (in words) (human CB2 receptor [1]): selectively bind CB2 receptors
Ki (human CB2 receptor [1]; log (Ki, Molar) CB2, [3H]CP 55,940 tracer at 1.5 nM): 0.251 µM
EC50 (human CB2 receptor [2]; [5]): 80 nM
Ki (human CB1 receptor): > 10 µM
inhibition of [3H]CP 55,940 binding to CB1 receptors (in words) (human CB1 receptor): no detectable inhibition
Ki (human CB1 receptor; [6]): > 10 µM

CCc1c(C)sc(NC(=O)C(Sc2ccccc2)c2ccccc2)c1C(=O)OC (stereo not drawn) [Compound 3, methyl 4-ethyl-5-methyl-2-(2-phenyl-2 (phenylthio)acetamido)thiophene-3-carboxylate]
Ki (human CB2 receptor [1]; [3]): 0.8 µM
selectivity for CB2 versus CB1 (in words) (human CB2 receptor [1]): only weakly selective
EC50 (human CB2 receptor [2]; [4]): 39.8 nM
Ki (human CB1 receptor): 1.6 µM

CC(C)c1cc(C2CCCN2C(=O)c2cc(-c3ccc4c(c3)OCO4)on2)no1 (stereo not drawn) [Compound 1, (5-(benzo[d][1,3]dioxol-5-yl)isoxazol-3-yl)(2-(5-isopropylisoxazol-3-yl)pyrrolidin-1-yl)methanone]
Ki (human CB2 receptor [1]; [3]): 2.3 µM
selectivity for CB2 versus CB1 (in words) (human CB2 receptor [1]): selectively bind CB2 receptors
EC50 (human CB2 receptor [2]; [5]): 500 nM
Ki (human CB1 receptor): > 10 µM
inhibition of [3H]CP 55,940 binding to CB1 receptors (in words) (human CB1 receptor): no measurable inhibition
Ki (human CB1 receptor; [6]): > 10 µM
